Experimental data reported in ChEMBL document CHEMBL1155898 (J Med Chem, 2008).
The source made the active and inactive calls.

What was measured:
[1] = Displacement of [3H]flumazenil from CBR in bovine cortical membrane; assay type: cell membranes, Bos taurus
Method in brief: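 Bovine or human cortical membranes washed free of endogenous GABA. […] Nonspecific binding with 10 µM diazepam. At least six concentrations over 3 log units, DMSO 2%. IC50 converted to Ki by Cheng-Prusoff (Kd 0.85 nM bovine, 0.91 nM human). Ki is the mean of three determinations.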

[2] = Displacement of [3H]flumazenil from CBR in human cortical membrane; assay type: cell membranes
Method in brief: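 Bovine or human cortical membranes washed free of endogenous GABA. Nonspecific binding with 10 µM diazepam. At least six concentrations over 3 log units, DMSO 2%. Ki is the mean of three determinations.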

[3] = organism: Bos taurus; test: Ratio of Ki for bovine CBR in absence of GABA to Ki for bovine CBR in presence of 50 uM GABA
[4] = organism: Homo sapiens; test: Ratio of Ki for human CBR in absence of GABA to Ki for human CBR in presence of 50 uM GABA
[5] = system: Mus musculus; test: Toxic myorelaxant activity in CD1 albino mouse assessed as number of falls in 30 secs at 0.3 mg/kg, po after 30 mins by rotarod test; assay type: toxicity, organism-based; design: dose 0.3 mg/kg, route oral; conditions: in vivo
Method in brief: (§1)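 Male CD-1 mice, dosed po or ip in 1% CMC (10 mL/kg). Rota-rod at 16 rpm; falls counted over 30 s, 30 min after dosing. At least 15-20 mice per group; ANOVA with Fisher PLSD versus CMC/saline controls.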

[6] = system: Mus musculus; test: Toxic myorelaxant activity in CD1 albino mouse assessed as number of falls in 30 secs at 1 mg/kg, po after 30 mins by rotarod test; assay type: toxicity, organism-based; design: dose 1 mg/kg, route oral; conditions: in vivo; method in brief: as §1
[7] = system: Mus musculus; test: Toxic myorelaxant activity in CD1 albino mouse assessed as number of falls in 30 secs at 3 mg/kg, po after 30 mins by rotarod test; assay type: toxicity, organism-based; design: dose 3 mg/kg, route oral; conditions: in vivo; method in brief: as §1
[8] = system: Mus musculus; test: Toxic myorelaxant activity in CD1 albino mouse assessed as number of falls in 30 secs at 6.5 mg/kg, po after 30 mins by rotarod test; assay type: toxicity, organism-based; design: dose 6.5 mg/kg, route oral; conditions: in vivo; method in brief: as §1
[9] = system: Mus musculus; test: Toxic myorelaxant activity in CD1 albino mouse assessed as number of falls in 30 secs at 12.5 mg/kg, po after 30 mins by rotarod test; assay type: toxicity, organism-based; design: dose 12.5 mg/kg, route oral; conditions: in vivo; method in brief: as §1
[10] = system: Mus musculus; test: Anticonvulsant activity in CD1 albino mouse assessed as pentylenetetrazole-induced convulsion latency time at 3 mg/kg, po; assay type: functional
Method in brief: (§2)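 Mice dosed po or ip in 1% CMC (10 mL/kg). Pentylenetetrazole 90 mg/kg sc given 30 min later; clonic generalized convulsions observed over 30 min. ANOVA/Fisher PLSD versus vehicle controls.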

[11] = system: Mus musculus; test: Effect on learning and memory performance in CD1 albino mouse assessed as training session latency at 3 mg/kg, po by passive avoidance test; assay type: functional
Method in brief: (§3)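 Mice dosed po or ip in 1% CMC (10 mL/kg). Step-through passive avoidance in a two-compartment box (lit and dark, joined by guillotine door); latencies recorded in training and retention sessions. At least 15-20 mice per group; ANOVA/Fisher PLSD versus CMC controls.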

[12] = system: Mus musculus; test: Anticonvulsant activity in CD1 albino mouse assessed as pentylenetetrazole-induced convulsion latency time at 6.5 mg/kg, po; assay type: functional; method in brief: as §2
[13] = system: Mus musculus; test: Anticonvulsant activity in CD1 albino mouse assessed as pentylenetetrazole-induced death latency time at 6.5 mg/kg, po; assay type: functional; method in brief: as §2
[14] = system: Mus musculus; test: Anticonvulsant activity in CD1 albino mouse assessed as pentylenetetrazole-induced convulsion latency time at 12.5 mg/kg, po; assay type: functional; method in brief: as §2
[15] = system: Mus musculus; test: Anticonvulsant activity in CD1 albino mouse assessed as pentylenetetrazole-induced death latency time at 12.5 mg/kg, po; assay type: functional; method in brief: as §2
[16] = system: Mus musculus; test: Antianxiety activity in CD1 albino mouse assessed as number of crosses at 0.3 mg/kg, po by light-dark box method; assay type: functional
Method in brief: (§4)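 Male CD-1 mice given drug po or ip in 1% CMC at 10 mL/kg. Light/dark box: number of transfers between compartments and time spent in the lit side recorded. At least 15-20 mice per group; ANOVA/Fisher PLSD versus vehicle.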

[17] = system: Mus musculus; test: Antianxiety activity in CD1 albino mouse assessed as time spent in light at 0.3 mg/kg, po by light-dark box method; assay type: functional; method in brief: as §4
[18] = system: Mus musculus; test: Antianxiety activity in CD1 albino mouse assessed as number of crosses at 1 mg/kg, po by light-dark box method; assay type: functional; method in brief: as §4
[19] = system: Mus musculus; test: Antianxiety activity in CD1 albino mouse assessed as time spent in light at 1 mg/kg, po by light-dark box method; assay type: functional; method in brief: as §4
[20] = system: Mus musculus; test: Antianxiety activity in CD1 albino mouse assessed as number of crosses at 3 mg/kg, po by light-dark box method; assay type: functional; method in brief: as §4
[21] = system: Mus musculus; test: Antianxiety activity in CD1 albino mouse assessed as time spent in light at 3 mg/kg, po by light-dark box method; assay type: functional; method in brief: as §4
[22] = system: Mus musculus; test: Antianxiety activity in CD1 albino mouse assessed as number of crosses at 6.5 mg/kg, po by light-dark box method; assay type: functional; method in brief: as §4
[23] = system: Mus musculus; test: Antianxiety activity in CD1 albino mouse assessed as time spent in light at 6.5 mg/kg, po by light-dark box method; assay type: functional; method in brief: as §4
[24] = system: Mus musculus; test: Antianxiety activity in CD1 albino mouse assessed as number of crosses at 12.5 mg/kg, po by light-dark box method; assay type: functional; method in brief: as §4
[25] = system: Mus musculus; test: Antianxiety activity in CD1 albino mouse assessed as time spent in light at 12.5 mg/kg, po by light-dark box method; assay type: functional; method in brief: as §4
[26] = system: Mus musculus; test: Effect on ethanol-induced sleep in CD1 albino mouse assessed as induction time at 3 mg/kg, po; assay type: functional
Method in brief: (§5)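 Mice dosed po or ip in 1% CMC (10 mL/kg). Ethanol 4 g/kg ip given 30 min later. Sleep time taken as duration of loss of righting reflex, cut-off 210 min. At least 15-20 mice per group; ANOVA/Fisher PLSD.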

[27] = system: Mus musculus; test: Effect on ethanol-induced sleep in CD1 albino mouse time assessed as endurance time 3 mg/kg, po; assay type: functional; method in brief: as §5
[28] = system: Mus musculus; test: Effect on ethanol-induced sleep in CD1 albino mouse assessed as induction time 6.5 mg/kg, po; assay type: functional; method in brief: as §5
[29] = system: Mus musculus; test: Effect on ethanol-induced sleep in CD1 albino mouse time assessed as endurance time 6.5 mg/kg, po; assay type: functional; method in brief: as §5
[30] = system: Mus musculus; test: Effect on ethanol-induced sleep in CD1 albino mouse assessed as induction time 12.5 mg/kg, po; assay type: functional; method in brief: as §5
[31] = system: Mus musculus; test: Effect on ethanol-induced sleep in CD1 albino mouse assessed as endurance time 12.5 mg/kg, po; assay type: functional; method in brief: as §5
[32] = system: Mus musculus; test: Effect on ethanol-induced sleep in CD1 albino mouse assessed as induction time 1 mg/kg, ip; assay type: functional; conditions: route intraperitoneal; method in brief: as §5
[33] = system: Mus musculus; test: Effect on ethanol-induced sleep in CD1 albino mouse time assessed as endurance time 1 mg/kg, ip; assay type: functional; conditions: route intraperitoneal; method in brief: as §5
[34] = system: Mus musculus; test: Anticonvulsant activity in CD1 albino mouse assessed as pentylenetetrazole-induced death latency time at 3 mg/kg, po by; assay type: functional; method in brief: as §2
[35] = system: Mus musculus; test: Effect on learning and memory performance in CD1 albino mouse assessed as retention session latency at 3 mg/kg, po by passive avoidance test; assay type: functional; method in brief: as §3
[36] = system: Mus musculus; test: Effect on learning and memory performance in CD1 albino mouse assessed as training session latency at 6.5 mg/kg, po by passive avoidance test; assay type: functional; method in brief: as §3
[37] = system: Mus musculus; test: Effect on learning and memory performance in CD1 albino mouse assessed as retention session latency at 6.5 mg/kg, po by passive avoidance test; assay type: functional; method in brief: as §3
[38] = system: Mus musculus; test: Effect on learning and memory performance in CD1 albino mouse assessed as training session latency at 12.5 mg/kg, po by passive avoidance test; assay type: functional; method in brief: as §3
[39] = system: Mus musculus; test: Effect on learning and memory performance in CD1 albino mouse assessed as retention session latency at 12.5 mg/kg, po by passive avoidance test; assay type: functional; method in brief: as §3
[40] = organism: Bos taurus; test: Displacement of [3H]flumazenil from CBR in bovine cortical membrane at 10 uM; assay type: cell membranes
[41] = organism: Homo sapiens; test: Displacement of [3H]flumazenil from CBR in human cortical membrane at 10 uM; assay type: cell membranes
[42] = organism: Rattus norvegicus; test: Inverse agonist activity at CBR in Sprague-Dawley rat brain cortex assessed as decrease in chloride influx; assay type: functional
[43] = organism: Rattus norvegicus; test: Agonist activity at CBR in Sprague-Dawley rat brain cortex assessed as increase in chloride influx; assay type: functional, tissue-based
[44] = system: Mus musculus; test: Anticonvulsant activity in CD1 albino mouse assessed as pentylenetetrazole-induced convulsion latency time at 1 mg/kg, ip; assay type: functional, organism-based; design: dose 1 mg/kg; method in brief: as §2
[45] = system: Mus musculus; test: Anticonvulsant activity in CD1 albino mouse assessed as pentylenetetrazole-induced death latency time at 1 mg/kg, ip; assay type: functional, organism-based; design: dose 1 mg/kg; method in brief: as §2
[46] = system: Mus musculus; test: Antianxiety activity in CD1 albino mouse assessed as time spent in light at 1 mg/kg, ip by light-dark box method; assay type: functional; conditions: route intraperitoneal; method in brief: as §4
[47] = system: Mus musculus; test: Effect on learning and memory performance in CD1 albino mouse assessed as training session latency at 1 mg/kg, ip by passive avoidance test; assay type: functional; conditions: route intraperitoneal; method in brief: as §3
[48] = system: Mus musculus; test: Effect on learning and memory performance in CD1 albino mouse assessed as retention session latency at 1 mg/kg, ip by passive avoidance test; assay type: functional; conditions: route intraperitoneal; method in brief: as §3

CCOC(=O)c1ncn2c1CN=C(c1cccc([N+](=O)[O-])c1)c1cc(F)ccc1-2
Ki [1]: 4.4 nM | Ki [2]: 9.7 nM | Ratio Ki [3]: 1.19 | Ratio Ki [4]: 1.2 | Activity [5]: 2.3 | Activity [6]: 2.2 | Activity [7]: 2.1 | Activity [8]: 2.7 | Activity [9]: 4.4 | Time [10]: 18.7 min | Time [11]: 18.3 s | Time [12]: 19.3 min | Time [13]: 22.5 min | Time [14]: 23.6 min | Time [15]: 39.8 min | Activity [16]: 14.6 | Activity [17]: 123.7 | Activity [18]: 8.6 | Time [19]: 132 s | Activity [20]: 5.6 | Time [21]: 169.3 s | Activity [22]: 5.4 | Time [23]: 181.2 s | Activity [24]: 5.1 | Time [25]: 186.8 s | Time [26]: 6.1 min | Time [27]: 13.5 min | Time [28]: 7.3 min | Time [29]: 118.2 min | Time [30]: 6.8 min | Time [31]: 177.8 min | Time [32]: 6.8 min | Time [33]: 177.8 min | Time [34]: 21.9 min | Time [35]: 88.7 s | Time [36]: 17.9 s | Time [37]: 76.5 s | Time [38]: 16 s | Time [39]: 55.7 s | Activity [40]: > 80% | Activity [41]: > 80% | Activity [42]: Active | Activity [43]: Active

CN1C(=O)CN=C(c2ccccc2)c2cc(Cl)ccc21 [DIAZEPAM]
Activity [44]: inactive | Activity [45]: inactive | Time [46]: 175.3 s | Time [32]: 4.6 min | Time [33]: >210 min | Time [47]: 20.9 s | Time [48]: 52.3 s

CCOC(=O)c1ncn2c1CN=C(c1ccc([N+](=O)[O-])cc1)c1ccccc1-2
IC50 [1]: 1.8 nM

CCOC(=O)c1ncn2c1CN(C)C(=O)c1cc(F)ccc1-2 [FLUMAZENIL]
Ki [1]: 1.9 nM

CN1C(=O)CN=C(c2ccccc2F)c2cc([N+](=O)[O-])ccc21 [FLUNITRAZEPAM]
Ki [1]: 5.17 nM | Ki [2]: 6.5 nM | Ratio Ki [3]: 1.68 | Ratio Ki [4]: 1.6

CCOC(=O)c1ncn2c1CN=C(c1ccc([N+](=O)[O-])cc1)c1cc(F)ccc1-2
Ki [1]: 14.8 nM | Ki [2]: 20 nM | Ratio Ki [3]: 0.89 | Ratio Ki [4]: 0.86 | Activity [40]: > 80% | Activity [41]: > 80% | Activity [42]: Active | Activity [43]: Active
